Bioassay records deposited in PubChem BioAssay by several laboratories.
This is a sample that favours compounds with a hit; in the whole collection about 1.1% have one here.
FAS TE block: FAS thioesterase (human) inhibition. recombinant FAS-TE, OMFH fluorogenic substrate, fluorescence endpoint. inhibition, % at 15 µM. 360,000 tested, 0.67% active. AID 602261;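 active = compounds whose normalised, plate-corrected inhibition of enzyme fluorescence in the single-dose primary screen is 50% or more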;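 also: 0% = DMSO with enzyme and 100% = substrate without enzyme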
Target sequence (P49327 whole entry, looked up): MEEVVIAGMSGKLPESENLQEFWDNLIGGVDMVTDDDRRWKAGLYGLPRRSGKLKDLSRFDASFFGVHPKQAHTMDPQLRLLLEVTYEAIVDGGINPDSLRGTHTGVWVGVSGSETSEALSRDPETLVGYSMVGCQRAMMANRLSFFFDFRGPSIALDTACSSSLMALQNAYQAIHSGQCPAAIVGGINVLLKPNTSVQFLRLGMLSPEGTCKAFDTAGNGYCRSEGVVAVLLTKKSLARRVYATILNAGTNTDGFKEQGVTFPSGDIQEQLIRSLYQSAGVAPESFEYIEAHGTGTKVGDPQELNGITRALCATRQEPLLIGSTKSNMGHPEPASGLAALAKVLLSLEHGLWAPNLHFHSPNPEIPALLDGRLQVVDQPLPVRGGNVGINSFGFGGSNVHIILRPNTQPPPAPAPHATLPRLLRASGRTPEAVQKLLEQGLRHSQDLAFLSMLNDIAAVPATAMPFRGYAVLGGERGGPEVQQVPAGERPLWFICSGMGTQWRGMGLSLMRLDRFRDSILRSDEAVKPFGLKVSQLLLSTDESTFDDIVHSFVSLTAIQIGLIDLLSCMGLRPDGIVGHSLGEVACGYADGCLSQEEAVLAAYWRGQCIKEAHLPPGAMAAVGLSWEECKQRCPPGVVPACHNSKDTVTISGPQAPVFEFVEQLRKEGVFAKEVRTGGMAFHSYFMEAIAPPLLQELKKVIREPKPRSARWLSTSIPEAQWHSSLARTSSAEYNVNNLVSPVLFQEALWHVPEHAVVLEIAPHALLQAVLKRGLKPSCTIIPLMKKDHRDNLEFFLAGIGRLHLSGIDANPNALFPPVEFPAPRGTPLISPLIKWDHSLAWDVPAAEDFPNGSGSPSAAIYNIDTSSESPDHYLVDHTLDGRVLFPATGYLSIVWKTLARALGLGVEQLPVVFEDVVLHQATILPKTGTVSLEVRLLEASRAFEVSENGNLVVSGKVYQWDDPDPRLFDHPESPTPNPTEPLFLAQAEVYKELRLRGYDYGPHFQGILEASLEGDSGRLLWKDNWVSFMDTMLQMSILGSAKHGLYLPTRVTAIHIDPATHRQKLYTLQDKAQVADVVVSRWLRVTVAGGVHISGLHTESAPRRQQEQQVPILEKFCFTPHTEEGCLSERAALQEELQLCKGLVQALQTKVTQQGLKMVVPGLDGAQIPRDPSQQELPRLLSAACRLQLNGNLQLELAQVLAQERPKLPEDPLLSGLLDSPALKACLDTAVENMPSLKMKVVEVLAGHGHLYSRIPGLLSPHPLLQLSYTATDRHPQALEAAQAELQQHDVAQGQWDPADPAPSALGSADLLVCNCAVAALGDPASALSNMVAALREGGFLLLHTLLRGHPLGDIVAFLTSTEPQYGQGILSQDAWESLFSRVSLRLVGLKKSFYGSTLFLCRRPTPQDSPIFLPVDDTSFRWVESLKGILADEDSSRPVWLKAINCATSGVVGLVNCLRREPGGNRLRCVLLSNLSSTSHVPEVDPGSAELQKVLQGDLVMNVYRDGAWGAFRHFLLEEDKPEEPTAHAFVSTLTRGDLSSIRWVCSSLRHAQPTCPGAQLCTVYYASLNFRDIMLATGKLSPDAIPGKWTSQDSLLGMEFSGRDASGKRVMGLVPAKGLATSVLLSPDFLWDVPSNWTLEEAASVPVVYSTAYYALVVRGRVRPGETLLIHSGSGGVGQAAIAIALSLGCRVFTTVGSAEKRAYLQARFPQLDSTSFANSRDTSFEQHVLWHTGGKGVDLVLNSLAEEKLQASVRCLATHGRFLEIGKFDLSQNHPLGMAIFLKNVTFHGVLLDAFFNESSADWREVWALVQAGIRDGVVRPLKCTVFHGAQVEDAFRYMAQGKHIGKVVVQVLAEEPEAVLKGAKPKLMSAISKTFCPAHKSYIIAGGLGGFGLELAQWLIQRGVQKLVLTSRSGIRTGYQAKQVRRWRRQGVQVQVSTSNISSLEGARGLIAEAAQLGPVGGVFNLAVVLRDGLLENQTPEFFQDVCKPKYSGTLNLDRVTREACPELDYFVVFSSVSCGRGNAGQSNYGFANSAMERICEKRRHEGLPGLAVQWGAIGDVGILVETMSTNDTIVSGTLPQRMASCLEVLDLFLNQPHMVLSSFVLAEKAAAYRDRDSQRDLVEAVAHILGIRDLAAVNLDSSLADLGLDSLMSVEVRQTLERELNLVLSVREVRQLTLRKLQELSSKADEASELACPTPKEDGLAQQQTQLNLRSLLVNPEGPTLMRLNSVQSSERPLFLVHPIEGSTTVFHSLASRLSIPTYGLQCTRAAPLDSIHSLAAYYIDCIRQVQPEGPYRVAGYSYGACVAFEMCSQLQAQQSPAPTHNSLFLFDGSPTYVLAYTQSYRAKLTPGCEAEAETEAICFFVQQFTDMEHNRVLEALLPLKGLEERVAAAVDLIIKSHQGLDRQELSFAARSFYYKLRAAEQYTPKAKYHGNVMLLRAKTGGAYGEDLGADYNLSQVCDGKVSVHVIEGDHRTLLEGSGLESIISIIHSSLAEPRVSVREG
hiPSC survival: enhancers of human iPSC single-cell survival; hiPSC single-cell survival, ATPlite luminescence; 100% = ROCK inhibitor wells, 0% = DMSO; survival enhancement, % at 20 µM; 360,000 tested, 0.044% active; in the data active = survival enhancement above about 18%;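 also: cells exposed to compounds for 16 hours before the ATP read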
SENP1 FRET inh: blocks the human SENP1 SUMO protease catalytic domain | 360,000 tested, 0.21% active | recombinant SENP1 catalytic domain, CyPet-SUMO1-YPet FRET cleavage | AID 624204 | inhibition, % at 10 µM | Q9P0U3;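 active = inhibition at least 30% at 10 µM, raw YFP signal under a set limit, fluorescence ratio 0.5 to 1.5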;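 also: 0% = enzyme with DMSO and 100% = no enzyme wells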
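Test system: recombinant human SENP1 catalytic domain, His6-tagged / Medium: pH 8 Tris buffer with EDTA, NaCl, BME, BSA, NP40, catalase / Also added: SUMO1 FRET substrate flanked by Cypet and Ypet, 25 nM / Times: 50 min reaction at room temperature / Signal: FRET, CFP and YFP emission / Control set: no-enzyme low control and enzyme-plus-DMSO high control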
ABCB6 inh 2: human ABCB6 transporter inhibition; AID 602162; K562-ABCB6 porphyrin accumulation, flow cytometry, 1 h; active compounds read low; fluorescence ratio to DMSO, % at 10 µM; 360,000 tested, 0.19% active;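 active = fluorescence ratio to DMSO below 75%, the collection mean minus 3 SD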;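 also: signal is porphyrin accumulated inside mitochondria; 100% equals median channel fluorescence of DMSO control wells; lower ratio means ABCB6 inhibition with less porphyrin fluorescence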
FAS-TE conf: confirmation of human fatty acid synthase thioesterase inhibitors | shares compounds with FAS TE block | recombinant FAS-TE, OMFH fluorogenic substrate, fluorescence | inhibition, % at 15 µM | 2,300 tested, 45% active;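 active = compounds inhibiting the enzyme by at least 50% at 15 µM in any one of the replicates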;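 also: 0% = enzyme with DMSO only and 100% = wells lacking enzyme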
Starred values were filed as active, the others as inactive; x = no result given.

SMILES	FAS TE block	hiPSC survival	SENP1 FRET inh	ABCB6 inh 2	FAS-TE conf
COc1ccc(Cl)cc1S(=O)(=O)N1CCC(C(=O)NCc2ccco2)CC1	-2.9	-0.3	1.3	97.0	x
Cn1c(CN2CCCC2)c(C#N)c2ccccc21	-7.0	-2.0	-0.2	91.0	x
Cc1ccc(S(=O)(=O)N(Cc2ccccc2)c2ccccc2C(=O)Nc2ccccc2C(=O)NCc2ccco2)cc1	52.6*	-1.0	-1.4	99.0	31.6
COc1ccc(-c2nn(-c3ccccc3)cc2/C=C/C(=O)O)cc1[N+](=O)[O-]	52.6*	-0.4	2.8	96.0	62.2*
COCCn1c(=S)[nH]c2cc(C(=O)N3CCN(c4ccccc4OC)CC3)ccc2c1=O	0.0	-1.3	0.7	88.0	x
Cc1ccc(-c2nnc(Nc3ccc4c(c3)OCO4)c3ccccc23)cc1S(=O)(=O)NC(C)C	50.6*	-0.1	3.6	99.0	15.3
COc1ccc(-c2ccc3c(c2)S(=O)(=O)c2cccc(C(=O)N4CCN(c5ccc(Cl)cn5)CC4)c2C3=O)cc1OC	5.3	-1.3	14.5	98.0	x
C=CCn1c(=S)[nH]c2cc(C(=O)N3CCN(c4ccccc4OC)CC3)ccc2c1=O	54.1*	-0.4	1.3	96.0	57.6*
CCOc1ccccc1N1CCN(C(=S)NC(=O)C23CC4CC(CC(C4)C2)C3)CC1	51.1*	2.3	-0.4	95.0	14.8
O=C(OCC1CCC=CO1)C1CCC=CO1 (stereo not drawn)	0.0	-0.6	-1.4	103.0	x
O=C(CCNc1ccc(Br)cc1)c1cccc([N+](=O)[O-])c1	64.5*	3.9	-0.2	94.0	53.4*
CCNc1oc(-c2ccc(OC)cc2)nc1S(=O)(=O)c1ccc(Br)cc1	21.9	-2.3	1.5	90.0	x
CCn1cc(C(=O)N[C@H](C(=O)O)C(C)C)c(=O)c2cc3c(cc21)OCO3	-1.7	-0.7	1.8	98.0	x
CC(=O)Nc1cc2nc(C)n(Cc3ccc([N+](=O)[O-])cc3)c2nc1C	-2.8	-0.8	1.5	97.0	x
O=C(COC(=O)c1cc([N+](=O)[O-])ccc1N1CCOCC1)Nc1ccc(Cl)cn1	71.0*	-0.3	-6.1	96.0	58.7*
CNC(=O)c1[nH]cnc1C(=O)NCC(=O)OCc1ccccc1	0.8	0.2	2.2	96.0	x
CC1CCN(C(=O)Cn2nnc(-c3ccc(C(C)C)cc3)n2)CC1	16.3	-1.0	0.2	96.0	x
COc1cc(Cl)c(C)cc1NC(=O)CN(C)C1CCS(=O)(=O)C1 (stereo not drawn)	-3.2	-0.1	-1.4	99.0	x
O=C(O)CC1Cc2ccccc2C1C(=O)O (stereo not drawn)	-5.7	-0.2	0.6	94.0	x
CC(C)(C)c1cc(C(=O)NNc2cc(C(F)(F)F)ccc2Cl)n(Cc2ccccc2)n1	54.0*	4.2	0.1	95.0	14.9
COc1ccc(C(=O)OCC(=O)Nc2ccccc2)cc1[N+](=O)[O-]	61.8*	2.1	-1.0	94.0	46.5*
O=c1oc(-c2ccccc2F)nc2scc(-c3ccccc3)c12	85.6*	-0.7	5.3	102.0	36.5*
CCOc1c(C)cc(S(=O)(=O)NCc2ccccn2)c(C)c1C	-4.6	0.3	0.4	94.0	x
O=C(COC(=O)c1cc([N+](=O)[O-])ccc1NCCO)NCc1cccs1	73.0*	-0.4	3.1	101.0	77.6*
CC1CCCN(S(=O)(=O)c2ccc(NC(=O)Cc3ccc(S(=O)(=O)N4CCOCC4)s3)cc2)C1 (stereo not drawn)	61.0*	-0.1	3.1	103.0	27.6*
SMILES	FAS TE block	hiPSC survival	SENP1 FRET inh	ABCB6 inh 2	FAS-TE conf
O=S(=O)(Nc1ccc2c(c1)OCCO2)c1ccc2oc3ccccc3c2c1	62.2*	-3.3	-2.1	99.0	47.3*
COc1ccc(-c2csc(NC(=O)c3ccccc3NS(=O)(=O)c3ccc(F)c(F)c3)n2)cc1	58.1*	-0.6	-0.5	94.0	19.0
COc1ccc(-c2cnnn2-c2ccc(NC(=O)c3ccc(S(=O)(=O)N4CCCCC4)cc3)cc2)cc1	57.9*	0.2	0.7	94.0	-1.3
COCc1c(Br)c(C)nc(OCC(=O)N/N=C/c2cc(C)n(-c3ccc([N+](=O)[O-])cc3)c2C)c1C#N	61.6*	-1.3	0.9	101.0	-3.0
Cc1ccccc1Nc1nc(-c2cccnc2)nc2ccccc12	6.6	-0.6	-9.7	99.0	x
O=c1[nH]cc(S(=O)(=O)N2CCN(c3ccc(F)cc3)CC2)c(=O)[nH]1	-9.2	-0.9	3.8	105.0	x
O=C(/C=C/c1cccc([N+](=O)[O-])c1)NCCSCc1ccc(Cl)cc1Cl	58.8*	-1.2	0.2	101.0	58.0*
Cc1ccc(Cn2cc(S(=O)(=O)c3ccc(C(C)C)cc3)c(=O)c3cc4c(cc32)OCO4)cc1	11.4	3.3	-0.6	96.0	x
CC1CCC(NC(=O)CCNC(=O)c2ccc(Br)cc2)CC1 (stereo not drawn)	11.6	0.0	1.8	100.0	x
O=C(Nc1cccc(S(=O)(=O)N2CCCCC2)c1)c1ccc(S(=O)(=O)C(F)F)cc1	59.4*	1.0	-4.4	85.0	39.1
C[C@H](NC(=O)Nc1ccccc1F)C(=O)O	-6.9	0.8	0.6	97.0	x
COc1ccc([C@@H]2[C@@H]3C(=O)N(C(C)(C)C)C(=O)[C@@H]3[C@]3(Cc4ccc(Cl)cc4)C(=O)N(c4ccc(C)cc4)C(=O)N23)cc1	91.6*	-2.8	-0.1	104.0	39.1
CCOC(=O)c1ccc(Nc2nc(N3CCOCC3)nc(N3CCOCC3)n2)cc1	50.8*	-0.4	0.0	95.0	13.5
O=C(Nc1nnc(-c2ccc(F)cc2)o1)c1cccc([N+](=O)[O-])c1	56.3*	-1.8	0.9	99.0	53.7*
Cc1ccccc1Cn1cc(S(=O)(=O)c2ccc(C(C)C)cc2)c(=O)c2cc3c(cc21)OCO3	61.8*	0.1	1.6	97.0	32.4
COC(=O)c1cc(=O)nc(NN=Cc2ccco2)s1	1.1	-0.6	3.8	100.0	x
COc1ccc(NC(=O)C(Sc2nnc(-c3ccncc3)n2-c2ccccc2C)c2ccccc2)cc1Cl (stereo not drawn)	55.7*	5.0	-1.5	102.0	14.5
